Data from ChEMBL document CHEMBL4725495, “Resorufin Enters the Photodynamic Therapy Arena: A Monoamine Oxidase Activatable Agent for Selective Cytotoxicity” (ACS Med Chem Lett, 2020).
Active and inactive are the calls of the source. No cut-off for these calls is given here.

Tests used:
[1] = test system: SH-SY5Y; test: Induction of apoptosis in human SH-SY5Y cells assessed as necrotic cells level irradiated with 595 nm LED for 4 hrs at 2.5 uM by Annexin V-FITC/PI staining based confocal microscopy; format: functional, cell-based
Method in brief: (§1)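 SH-SY5Y cells incubated with R1 (2.5 μM), kept dark or irradiated 4 h with 595 nm LED (20 mW/cm2), then stained with annexin V-FITC (green, early apoptosis) and propidium iodide (red, late apoptotic/necrotic); confocal imaging.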

[2] = Photocytotoxicity against […] cells assessed as cell viability in dark at 2.5 uM measured after 24 hrs by MTT assay; format: cell-based; settings: nih3t3, 24 h
Method in brief: (§2)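 Cells incubated with varying R1 concentrations and kept in the dark in parallel with irradiated plates; viability by MTT assay.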

[3] = test system: SH-SY5Y; test: Induction of ROS production in human SH-SY5Y cells irradiation with LED light for 30 mins measured after 3 hrs by DCFH-DA staining based fluorescence microscopy in presence of clorgyline; format: functional, cell-based
Method in brief: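 SH-SY5Y cells pretreated 30 min with clorgyline (0.1 μM), then incubated 3 h with R1 plus DCFH2-DA sensor and irradiated 30 min with LED (20 mW/cm2); green fluorescence imaged.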

[4] = Photocytotoxicity against […] cells assessed as cell viability at 2.5 uM irradiated with 595 nm LED for 4 hrs measured after 24 hrs by MTT assay; format: cell-based, NIH3T3; settings: read-out: Activity
Method in brief: (§3)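 Cells incubated with varying R1 concentrations, then irradiated 4 h with 595 nm LED (20 mW/cm2); viability read by MTT assay; IC50 from concentration–viability curves.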

[5] = molecular target: T1, Amine oxidase [flavin-containing] B (Homo sapiens, UniProt P27338); test: Prodrug activation assessed as MAO-B (unknown origin) mediated drug activation measured increase in emission signal at 620 nm at 10 uM over 3 hrs by fluorescence spectroscopy
T1 sequence (P27338 whole entry): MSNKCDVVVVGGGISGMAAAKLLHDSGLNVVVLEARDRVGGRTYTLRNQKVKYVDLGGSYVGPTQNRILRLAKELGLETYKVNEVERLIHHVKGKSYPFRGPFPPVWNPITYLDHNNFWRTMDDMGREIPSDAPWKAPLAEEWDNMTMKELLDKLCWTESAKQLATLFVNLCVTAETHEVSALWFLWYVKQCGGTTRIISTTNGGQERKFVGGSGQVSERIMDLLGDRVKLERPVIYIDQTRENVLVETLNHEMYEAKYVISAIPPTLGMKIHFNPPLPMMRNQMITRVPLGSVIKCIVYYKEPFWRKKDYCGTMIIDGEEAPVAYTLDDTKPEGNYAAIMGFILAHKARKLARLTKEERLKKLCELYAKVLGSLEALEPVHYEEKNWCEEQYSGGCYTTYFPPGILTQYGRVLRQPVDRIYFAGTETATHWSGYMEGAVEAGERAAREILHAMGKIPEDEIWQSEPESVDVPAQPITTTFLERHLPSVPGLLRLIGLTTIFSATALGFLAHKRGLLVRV

[6] = Induction of singlet oxygen generation using PBS buffer assessed as decrease in absorbance of ADMDA at 380 nm irradiated with 595 nm LED; format: functional
Method in brief: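 R1 (10 μM) pretreated with MAO-A or MAO-B (20 μg/mL) in PBS pH 7.4, 1% DMSO, with water-soluble anthracene trap ADMDA; kept dark 2 min, then irradiated with 595 nm LED (20 mW/cm2); ADMDA absorbance at 380 nm followed.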

[7] = test system: SH-SY5Y; test: Induction of apoptosis in human SH-SY5Y cells assessed as apoptotic cells incubated in dark for 4 hrs at 2.5 uM by Annexin V-FITC/PI staining based confocal microscopy; format: functional, cell-based; method in brief: as §1
[8] = molecular target: T2, Amine oxidase [flavin-containing] A (Homo sapiens, UniProt P21397); test: Prodrug activation assessed as MAO-A (unknown origin) mediated drug activation measuring increase in emission signal at 620 nm at 10 uM over 3 hrs by fluorescence spectroscopy
T2 sequence (P21397 whole entry): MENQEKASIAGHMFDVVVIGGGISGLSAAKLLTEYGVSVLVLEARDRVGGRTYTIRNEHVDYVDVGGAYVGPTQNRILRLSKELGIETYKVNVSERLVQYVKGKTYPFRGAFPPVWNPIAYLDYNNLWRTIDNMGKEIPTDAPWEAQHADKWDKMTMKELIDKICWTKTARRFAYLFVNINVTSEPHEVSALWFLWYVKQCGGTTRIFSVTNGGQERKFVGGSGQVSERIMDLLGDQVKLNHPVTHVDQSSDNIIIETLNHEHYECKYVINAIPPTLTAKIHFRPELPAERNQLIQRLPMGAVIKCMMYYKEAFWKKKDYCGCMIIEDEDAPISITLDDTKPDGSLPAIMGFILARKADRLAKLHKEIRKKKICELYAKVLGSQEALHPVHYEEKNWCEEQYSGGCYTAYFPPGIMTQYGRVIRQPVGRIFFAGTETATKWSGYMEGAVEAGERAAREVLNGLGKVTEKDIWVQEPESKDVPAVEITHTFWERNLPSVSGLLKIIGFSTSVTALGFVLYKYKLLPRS

[9] = test system: SH-SY5Y; test: Induction of ROS production in human SH-SY5Y cells in dark measured 3 hrs by DCFH2-DA fluorescence assay relative to control
[10] = test system: SH-SY5Y; test: Photocytotoxicity against human SH-SY5Y cells assessed as cell viability at 2.5 uM irradiated with 595 nm LED for 4 hrs measured after 24 hrs by MTT assay; format: functional; settings: light or radiation study, read-out: Activity; method in brief: as §3
[11] = test system: SH-SY5Y; test: Induction of apoptosis in human SH-SY5Y cells assessed as early apoptotic cells level irradiated with 595 nm LED for 4 hrs at 2.5 uM by Annexin V-FITC/PI staining based confocal microscopy; format: functional, cell-based; method in brief: as §1
[12] = test system: SH-SY5Y; test: Induction of ROS production in human SH-SY5Y cells assessed as green emission irradiation with LED light for 30 mins measured after 3 hrs incubation by DCFH-DA staining based fluorescence microscopy; format: functional, cell-based
Method in brief: (§4)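 Cells loaded with R1 for 3 h and with DCFH2-DA ROS sensor, then irradiated 30 min with LED (20 mW/cm2); green emission from oxidized sensor imaged by fluorescence microscopy.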

[13] = molecular target: T2, Amine oxidase [flavin-containing] A; test: Prodrug activation assessed as MAO-A (unknown origin) mediated drug activation by measuring red shift of absorption maxima at 588/595 nm at 10 uM for 3 hrs by absorption spectroscopy
[14] = test system: SH-SY5Y; test: Photocytotoxicity against human SH-SY5Y cells assessed as cell viability in dark at 2.5 uM measured after 24 hrs by MTT assay; format: functional, cell-based; method in brief: as §2
[15] = test system: NIH3T3; test: Induction of ROS production in […] cells irradiation with LED light for 30 mins measured after 3 hrs by DCFH-DA staining based fluorescence microscopy; format: functional, cell-based; method in brief: as §4
[16] = test system: SH-SY5Y; test: Photocytotoxicity against human SH-SY5Y cells assessed as reduction in cell viability for 30 mins followed by irradiation with LED light after 30 mins by MTTassay; format: functional, cell-based; settings: light or radiation study, 0.5 h
Method in brief: (§5)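 Cells incubated with varying R1 concentrations, then irradiated 30 min with 595 nm LED (20 mW/cm2); viability by MTT assay; IC50 from curves.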

[17] = Photocytotoxicity against […] cells assessed as reduction in cell viability for 30 mins followed by irradiation with LED light after 30 mins by MTTassay; format: cell-based; settings: nih3t3, 0.5 h; method in brief: as §5
[18] = Photocytotoxicity against […] cells assessed as reduction in cell viability irradiated with 595 nm LED for 4 hrs measured after 24 hrs by MTT assay; format: cell-based; settings: NIH3T3, light or radiation study; method in brief: as §3
[19] = test system: MCF7; test: Photocytotoxicity against human MCF-7 cells assessed as reduction in cell viability irradiated with 595 nm LED for 4 hrs measured after 24 hrs by MTT assay; format: functional, cell-based; settings: MCF7, light or radiation study; method in brief: as §3
[20] = Photostability in pH 7.4 PBS buffer at 408/500 nm irradiated with 595 nm LED for 4 hrs; format: physicochemical; settings: pH 7.4, 4 h
[21] = test system: SH-SY5Y; test: Photocytotoxicity against human SH-SY5Y cells assessed as reduction in cell viability irradiated with 595 nm LED for 4 hrs measured after 24 hrs by MTT assay; format: functional, cell-based; settings: light or radiation study; method in brief: as §3
[22] = test system: SH-SY5Y; test: Induction of ROS production in human SH-SY5Y cells assessed as green emission irradiation with LED light after 30 mins in presence of NaN3 measured after 3 hrs incubation by DCFH-DA staining based fluorescence microscopy; format: functional, cell-based
Method in brief: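 SH-SY5Y cells pretreated with NaN3 as 1O2 quencher, then incubated with R1 and DCFH2-DA and irradiated with LED (20 mW/cm2); sensor green emission imaged by fluorescence microscopy.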

[23] = test system: SH-SY5Y; test: Induction of apoptosis in human SH-SY5Y cells assessed as late apoptotic cells level irradiated with 595 nm LED for 4 hrs at 2.5 uM by Annexin V-FITC/PI staining based confocal microscopy; format: functional, cell-based; method in brief: as §1

Question: What does the source list for `NCCCOc1ccc2nc3ccc(=O)cc-3oc2c1I`?
Answer: Activity [1]: Active; Activity [2]: Non-Toxic; Activity [3]: inactive; viability at 24 h, 2.5 µM [4]: 70%; Activity [5]: Not Active; Activity [6]: inactive; Activity [7]: inactive; Activity [8]: Not Active; Activity [9]: inactive; viability at 2.5 µM [10]: 3%; Activity [11]: Active; Activity [12]: Active; Activity [13]: Active; Activity [14]: inactive; Activity [15]: inactive; IC50 [16]: 1900 nM; Activity [17]: Non-Toxic; IC50 [18]: 6500 nM; IC50 [19]: 4000 nM; Stabilty [20]: Stable; IC50 [21]: 420 nM; Activity [22]: inactive; Activity [23]: Active
